Data: article PMC2857554 (Nature chemical biology, 2010)

Tests used:
[1] = test system: Mps1; details: cited from earlier work
[2] = test system: mammalian cells; details: cited from earlier work
[3] = test system: U2OS cells with Plk4 overexpression; test: Proliferation assay of PLK4-overexpressing U2OS cells; format: cell-based; details: 48, 72, 96 hours
[4] = test system: U2OS H2B–GFP cells with Plk4 overexpression; test: Time-lapse of mitosis in cells with extra centrosomes; format: cell-based; details: extra centrosome containing cells
Summary of the method: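 U2OS H2B–GFP cells with doxycycline-inducible Plk4 were blocked in thymidine for 18 h, then released into doxycycline (2 µg·ml−1) for 10 h. A second 18 h thymidine block followed, then release into medium for 6 h. Cells were treated with 5 µM test compound and imaged by time-lapse at 37°C, 5% CO2.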

[5] = molecular target: Aurora B (Homo sapiens, UniProt Q96GD4); test: Lanthascreen in vitro assay on Aurora B; format: binding; details: in vitro assays
Aurora B, sequence (Q96GD4 whole entry): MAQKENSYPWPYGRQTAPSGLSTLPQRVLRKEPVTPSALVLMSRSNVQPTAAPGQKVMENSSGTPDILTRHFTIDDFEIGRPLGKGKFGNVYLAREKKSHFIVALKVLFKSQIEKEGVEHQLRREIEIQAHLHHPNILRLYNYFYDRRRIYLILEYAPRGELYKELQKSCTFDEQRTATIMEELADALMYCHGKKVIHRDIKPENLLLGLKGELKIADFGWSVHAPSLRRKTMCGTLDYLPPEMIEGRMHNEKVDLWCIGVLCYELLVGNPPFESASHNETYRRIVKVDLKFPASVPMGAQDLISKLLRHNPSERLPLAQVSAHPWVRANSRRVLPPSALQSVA

[6] = test system: MCF10A cells; test: PARP cleavage immunoblot; format: cell-based; details: 25 µM
[7] = test system: hTERT-RPE1 cells; test: PARP cleavage immunoblot; format: cell-based; details: 25 µM
[8] = test system: HCT116 cells; test: Colony outgrowth assay; format: cell-based; details: 5–10 µM, 10 days
[9] = test system: Hela S3 or U2OS cells; test: Centrosome duplication in cycling cells; format: cell-based; details: 10 µM, 1 or 2 cell doublings
Summary of the method: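 Hela S3 and U2OS cells on 12-mm coverslips were synchronized, then cycled in test compound or DMSO for one or two cell cycles. Mitotic spindles were stained for centrin, α-tubulin and DNA. The percentage of mitotic cells with fewer than 4 centrin dots was scored, counting 135–300 cells per arm. Results are mean ± SD from three independent experiments.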

[10] = test system: U2OS cells; test: Mitotic escape assay; format: cell-based
[11] = test system: HCT116 cells; test: Proliferation assay; format: cell-based
[12] = test system: PtK2 cells stably expressing HsMad2-EYFP; test: Mad2 kinetochore establishment assay; format: cell-based, Potorous tridactylus; details: 10 µM, NEB to NER
[13] = test system: U2OS cells; test: Intracellular Aurora B kinase activity, immunoblot; format: cell-based; details: taxol and MG132, mitotic shake-off
[14] = test system: Hela S3 cells expressing histone H2B-GFP; test: Mitotic escape, time-lapse, nocodazole arrest; format: cell-based; details: nocodazole-arrested cells
Summary of the method: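 Hela S3 cells expressing H2B-GFP were treated with nocodazole with or without test compound. They were imaged in a heated chamber (37°C, 5% CO2), with DIC and GFP frames every 5 min across 5 z-planes. Mitotic exit was scored by nuclear envelope reassembly, counting 150 cells per population.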

[15] = test system: UTRM10 cells; test: Centriole overduplication under hydroxyurea; format: cell-based; details: 10 or 25 µM with hydroxyurea, 48 hours
Summary of the method: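 UTRM10 cells co-treated for 48 h with hydroxyurea (4 mM) plus test compound (10 or 25 µM) or DMSO vehicle. Centrioles were scored by centrin immunostaining, with about 433–485 cells counted per condition. Results are mean ± SD of three independent experiments.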

[16] = test system: HCT116 cells; test: PARP cleavage immunoblot; format: cell-based
Summary of the method: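 HCT116 cells in McCoy's 5A with 10% FBS were treated with test compound at a series of concentrations. Lysates were collected at 24, 48 and 72 h and immunoblotted for PARP cleavage.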

[17] = test system: UTRM10 cells expressing LAP-Mps1 M602Q; test: pHistone H3 immunoblot in cells expressing inhibitor-resistant Mps1; format: cell-based; details: thymidine/taxol arrest; VX-680 2 µM

| SMILES | inhibition of Mps1 kinase activity in S. cerevisiae [1] | effectiveness in mammalian cells [2] | additional cytotoxicity versus parental U2OS [3] | decrease in time spent in mitosis [4] | activity against Aurora B in vitro [5] | apoptosis-associated PARP cleavage [6] | apoptosis-associated PARP cleavage [7] | cell viability and clonal survival [8] | mitotic cells containing less than 4 centrioles, versus vehicle [9] | 4c pHistone H3 negative cells, flow cytometry ([10]; nocodazole-arrested cells) | cyclin B protein levels ([10]; thymidine/nocodazole arrest, 4 hrs inhibitor, reversed by MG132) | cytotoxic concentrations [11] | less time spent in mitosis versus DMSO [12] | phosphorylation of Aurora B at Thr232 [13] | time within which the majority of cells escape mitosis [14] | effect on centriole overduplication [15] | onset of PARP cleavage (apoptosis) [16] | mitotic escape despite LAP-Mps1 M602Q [17] | hyperphosphorylation status of Mps1 (mobility shift) [13] |
| --- | --- | --- | --- | --- | --- | --- | --- | --- | --- | --- | --- | --- | --- | --- | --- | --- | --- | --- | --- |
| O=c1[nH]c2ccc(Br)cc2o1 [cincreasin] | effective | ineffective |  |  |  |  |  |  |  |  |  |  |  |  |  |  |  |  |  |
| COc1cc(N2CCC(O)CC2)ccc1Nc1cc(Nc2ccccc2S(=O)(=O)C(C)C)c2cc[nH]c2n1 [Mps1-IN-1] |  |  | no detectable additional cytotoxicity | 4 fold | does not exhibit activity against Aurora B | little-to-no apoptosis-associated PARP cleavage | little-to-no apoptosis-associated PARP cleavage | severe loss of cell viability and clonal survival | no significant difference | dose-dependent accumulation of 4c pHistone H3 negative cells | dropped with increasing concentration | 5 to 10 µM | roughly 40% | dose-dependent reduction | ≤ 1 h | no effect | 48 h |  |  |
| Cc1cc(Nc2cc(N3CCN(C)CC3)nc(Sc3ccc(NC(=O)C4CC4)cc3)n2)n[nH]1 [VX-680] |  |  |  |  |  |  |  |  |  |  |  |  |  | inhibited |  |  |  | still capable of executing an efficient mitotic escape | did not adversely affect |
